We go through 20 compounds from ChEMBL document CHEMBL4196202, “Discovery and Structure-Based Optimization of Benzimidazole-Derived Activators of SOS1-Mediated Nucleotide Exchange on RAS” (J Med Chem, 2018).

Series [1] deals with T1, Son of sevenless homolog 1 (Homo sapiens, UniProt Q07889).
T1 sequence (Q07889 whole entry): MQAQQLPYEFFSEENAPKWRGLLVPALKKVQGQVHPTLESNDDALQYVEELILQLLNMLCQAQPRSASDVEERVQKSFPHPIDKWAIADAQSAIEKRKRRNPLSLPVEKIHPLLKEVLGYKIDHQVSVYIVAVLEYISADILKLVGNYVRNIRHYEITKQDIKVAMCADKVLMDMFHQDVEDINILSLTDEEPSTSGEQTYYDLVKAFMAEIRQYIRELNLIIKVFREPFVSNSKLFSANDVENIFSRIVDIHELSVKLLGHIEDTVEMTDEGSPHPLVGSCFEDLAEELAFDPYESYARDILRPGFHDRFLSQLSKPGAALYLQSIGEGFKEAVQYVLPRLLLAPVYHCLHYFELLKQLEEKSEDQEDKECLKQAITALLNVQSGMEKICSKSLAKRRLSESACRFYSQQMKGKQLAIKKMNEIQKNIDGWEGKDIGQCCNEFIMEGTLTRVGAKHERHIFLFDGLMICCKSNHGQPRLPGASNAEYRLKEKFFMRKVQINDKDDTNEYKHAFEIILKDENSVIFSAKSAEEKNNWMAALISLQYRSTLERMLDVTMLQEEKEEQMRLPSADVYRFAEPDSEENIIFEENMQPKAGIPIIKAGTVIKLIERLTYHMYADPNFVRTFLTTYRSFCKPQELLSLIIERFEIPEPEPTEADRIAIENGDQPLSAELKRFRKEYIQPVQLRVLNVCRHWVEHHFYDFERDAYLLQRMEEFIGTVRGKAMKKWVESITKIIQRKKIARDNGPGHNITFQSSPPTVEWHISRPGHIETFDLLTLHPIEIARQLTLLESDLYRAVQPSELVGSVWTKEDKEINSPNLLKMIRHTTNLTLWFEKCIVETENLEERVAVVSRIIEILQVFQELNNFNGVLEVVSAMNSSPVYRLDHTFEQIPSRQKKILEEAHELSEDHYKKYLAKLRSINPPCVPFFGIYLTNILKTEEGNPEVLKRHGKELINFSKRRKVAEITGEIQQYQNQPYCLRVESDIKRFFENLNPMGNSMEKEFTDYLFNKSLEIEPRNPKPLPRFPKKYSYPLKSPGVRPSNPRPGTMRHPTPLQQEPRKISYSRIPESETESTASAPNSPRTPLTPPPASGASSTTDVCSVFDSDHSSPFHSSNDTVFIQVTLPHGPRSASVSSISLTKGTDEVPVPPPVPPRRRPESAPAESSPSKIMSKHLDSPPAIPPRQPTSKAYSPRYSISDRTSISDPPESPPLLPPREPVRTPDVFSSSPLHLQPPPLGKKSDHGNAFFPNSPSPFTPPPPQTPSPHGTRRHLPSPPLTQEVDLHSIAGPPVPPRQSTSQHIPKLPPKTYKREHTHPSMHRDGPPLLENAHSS
Kind of series: Binding affinity to human recombinant N-terminal His6-tagged SOS1 (564 to 1049 residues) expressed in BL21-RIL Escherichia coli by fluorescent probe S1 based fluorescence polarization anisotrophy saturation binding assay. A digest of the protocol:
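SOS1cat (aa 564–1049) was titrated in a 12-point, 2-fold series from 10 μM top against 50 nM fluorescein-labeled probe. Buffer was 20 mM Tris-HCl pH 7.5, 50 mM NaCl, 1 mM magnesium chloride, with 20 min at room temperature in the dark. Anisotropy was read and Kd reported as mean ± SD of at least three independent experiments.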
(Fluorescence polarisation rises when a labelled molecule tumbles more slowly, as on binding a larger partner.)

Series [2] concerns the target T1, Son of sevenless homolog 1. Kind of series: Binding affinity to human recombinant N-terminal His6-tagged SOS1 (564 to 1049 residues) expressed in BL21-RIL Escherichia coli by fluorescent probe S3 based fluorescence polarization anisotrophy saturation binding assay. Put shortly: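 SOS1cat (aa 564–1049) was titrated in a 16-point, 3-fold series from 10 μM top against 50 nM fluorescein probe S3. Buffer was 20 mM Tris-HCl pH 7.5, 50 mM NaCl, 1 mM magnesium chloride. Fluorescence anisotropy was read and Kd reported as mean ± SD of at least three independent experiments.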

Series [3] has as its target T1, Son of sevenless homolog 1. Kind of series: Activation of SOS1 in human HeLa cells expressing wild type KRAS assessed as induction of ERK1/2 T202/Y204 phosphorylation incubated for 30 mins by In-cell Western assay. The class given is cell-based.
Series [4] addresses Son of sevenless homolog 1 (Homo sapiens, UniProt Q07889). Kind of series: Activation of SOS1 in human NCI-H727 cells expressing KRAS G12V mutant assessed as induction of ERK1/2 T202/Y204 phosphorylation incubated for 30 mins by In-cell Western assay. The class given is cell-based.
Series [5] addresses T2, Son of sevenless homolog 1 (Homo sapiens) (UniProt Q07889).
T2 sequence (whole entry): T1 sequence (Q07889 whole entry)
Kind of series: Biphasic activity at of SOS1 in human HeLa cells expressing wild type KRAS assessed as induction of ERK1/2 T202/Y204 phosphorylation at 1.5 to 100 uM (lower range) incubated for 30 mins by In-cell Western assay. The class given is cell-based.

Series [6] deals with T2, Son of sevenless homolog 1 (Homo sapiens). Kind of series: Biphasic activity at of SOS1 in human HeLa cells expressing wild type KRAS assessed as reduction in ERK1/2 T202/Y204 phosphorylation at 1.5 to 100 uM (higher range) incubated for 30 mins by In-cell Western assay. The class given is cell-based.
The target is the same in series [7]. Kind of series: Activation of SOS1 in human NCI-H727 cells expressing KRAS G12V mutant assessed as induction of ERK1/2 T202/Y204 phosphorylation at 1.5 to 100 uM (lower range) incubated for 30 mins by In-cell Western assay. The class given is cell-based.
Series [8] has the same target. Kind of series: Activation of SOS1 in human NCI-H727 cells expressing KRAS G12V mutant assessed as induction of ERK1/2 T202/Y204 phosphorylation at 1.5 to 100 uM (higher range) incubated for 30 mins by In-cell Western assay. The class given is cell-based.
The target is the same in series [9]. Description: Activation of SOS1 in human HeLa cells expressing wild type KRAS assessed as increase in RAS-GTP levels at 10 to 30 uM incubated for 10 mins by active RAS pull-down assay. The class given is cell-based. Put shortly:
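HeLa cells, STR-authenticated and mycoplasma-negative, were passaged at least twice after thaw (25 passages maximum). They were seeded to reach 70% confluency after 24 h, then treated. Active RAS-GTP was captured by RAF1-RBD pull-down and detected by SDS-PAGE and western blot with a pan-RAS antibody and a fluorescent secondary, read on an Odyssey imager. Total RAS and α-tubulin in the input served as loading controls.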

For series [10] the target is unchanged. Description: Activation of SOS1 in human HeLa cells expressing wild type KRAS assessed as induction of ERK1/2 T202/Y204 phosphorylation at 1.5 to 100 uM incubated for 30 mins by In-cell Western assay.
Series [11] is described as follows: Aqueous solubility in pH 6.8 buffer at 1 mg/mL by HPLC/DAD-UV assay. The class given is physicochemical. A digest of the protocol:
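Solid compound was dispensed at 1 mg/mL into McIlvaine buffer pH 6.8, with a reference dissolved in acetonitrile/water 1:1 (v/v). Dissolved concentration was quantified by HPLC-DAD-UV. Single experiment.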

Series [12] deals with T2, Son of sevenless homolog 1 (Homo sapiens). Kind of series: Activation of SOS1 in human HeLa cells expressing wild type KRAS assessed as increase in RAS-GTP levels at 0.3 to 30 uM incubated for 10 mins by active RAS pull-down assay. The class given is cell-based. Put shortly:
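HeLa cells seeded to reach 70% confluency after 24 h, then treated. RAS-GTP was captured by a RAF1-RBD active RAS pull-down kit, resolved by SDS-PAGE, blotted to PVDF and probed with pan-RAS antibody. Total RAS and α-tubulin inputs served as loading controls. Detection was by fluorescent secondary antibody on an Odyssey imager.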

Series [13] deals with T1, Son of sevenless homolog 1. Description: Binding affinity to human recombinant N-terminal His6-tagged SOS1 (564 to 1049 residues) expressed in BL21-RIL Escherichia coli by fluorescent probe S2 based fluorescence polarization anisotrophy saturation binding assay.

One may read the Kd as the constant that tells how readily two partners part at equilibrium. As a reminder, the EC50 is the concentration giving half of the maximal effect. By solubility is commonly meant the concentration that dissolves in the medium under given conditions. Lower therefore signals little dissolved substance.

In brackets after ≈: the same amount, converted by molar mass. Activity calls are given as the source filed them. The calls are words filed in the database; no cut-off is given here.

For `Cc1cc(Cn2c(N3CCNCC3)nc3c(-c4ccccc4C4CCC4)cc(Cl)cc32)cc(C)c1F`, the Kd in series [1] was determined as 440 nM.

Take `Cc1cc(Cn2c(N3CC4(CNC4)C3)nc3c(-c4c(C)n[nH]c4C)cc(Cl)cc32)cc(C)c1F`: the equilibrium dissociation constant (Kd) in [2] came to 9 nM. Also, the 50% effective concentration (EC50) in [3] amounted to 14100 nM; in series [4], 21100 nM. The outcome in [5], in [6], in series [7] and in series [8] was Active.

On to `Cc1cc(Cn2c(N3CCNCC3)nc3c(C4=CCNCC4)cc(Cl)cc32)cc(C)c1F`, for which the dissociation constant Kd in series [1] was found to be 250 nM.

For `Cc1cc(Cn2c(N3CCNCC3)nc3c(N4CCN(C)CC4)cc(Cl)cc32)cc(C)c1F`, the outcome in series [5], in series [6], in series [8], in series [9] and in [10] was Active.

On to `Cc1cc(Cn2c(N3CCNCC3)nc3c(-c4ccccc4)cc(Cl)cc32)cc(C)c1F`, for which, in series [1], the Kd worked out at 270 nM.

Take `CCc1ccccc1-c1cc(Cl)cc2c1nc(N1CCNCC1)n2Cc1cc(C)c(F)c(C)c1`: in series [1], the Kd came to 210 nM.

As for `Cc1cc(Cn2c(N3CCNCC3)nc3c(-c4cccc(C(F)(F)F)c4)cc(Cl)cc32)cc(C)c1F`, the Kd in series [1] was found to be 670 nM.

As for `Cc1cc(Cn2c(N3CC4(CNC4)C3)nc3c(-c4cnc(N)nc4C)cc(Cl)cc32)cc(C)c1F`, in [2], the equilibrium dissociation constant (Kd) turned out to be 12 nM. Besides, the concentration giving a half-maximal response (EC50) in [3] turned out to be 7800 nM; in series [4], 13400 nM. For the same compound, the result in series [5], in series [6], in series [7] and in series [8] was Active.

As to `Cc1cc(Cn2c(N3CCNCC3)nc3ccc(Cl)cc32)cc(C)c1F`, the dissociation constant (Kd) in series [1] came out at 460 nM. For the same compound, the concentration giving a half-maximal response (EC50) was 14500 nM in [3] and 21200 nM in series [4]. The outcome in series [5], in [6], in [7] and in series [8] was Active.

On to `Cc1cc(Cn2c(N3CCNCC3)nc3c(N4CCC(N)CC4)cc(Cl)cc32)cc(C)c1F`, for which the Kd in series [1] is 240 nM.

Turning to `Cc1cc(Cn2c(N3CC4(CNC4)C3)nc3c(-c4cncnc4C)cc(Cl)cc32)cc(C)c1F`, the Kd in series [2] is 16 nM. In addition, the EC50 came to 11400 nM in [3] and 15700 nM in series [4]. Besides, the solubility in [11] came out at 3 µg/mL (≈ 6.29 µM). Further, the result in series [5], in [6], in series [7], in series [8] and in series [12] was Active.

As to `Cc1cc(Cn2c(N3CCNCC3)nc3c(-c4ccccc4C(C)C)cc(Cl)cc32)cc(C)c1F`, in series [1], the Kd was found to be 390 nM.

`Cc1cc(Cn2c(N3CCNCC3)nc3c(-c4ccccc4C(F)(F)F)cc(Cl)cc32)cc(C)c1F`: the Kd in series [1] turned out to be 150 nM.

On to `Cc1ncncc1-c1cc(Cl)cc2c1nc(N1CC3(CNC3)C1)n2Cc1ccc(F)cc1`, for which the Kd in series [13] worked out at 180 nM. The half-maximal effective concentration (EC50) worked out at 33200 nM in [3] and 42500 nM in series [4]. Further, the result in [5], in [7] and in series [12] was Active. Besides, the result in [6] and in [8] was inactive.

On to `Cc1cc(Cn2c(N3CC4(CNC4)C3)nc3c(-c4ccccc4Cl)cc(Cl)cc32)cc(C)c1F`, for which, in [2], the Kd worked out at 12 nM. Moreover, the half-maximal effective concentration (EC50) was found to be 14000 nM in series [3] and 19700 nM in [4]. In addition, the result in [5], in series [6], in series [7] and in series [8] was Active.

Turning to `Cc1cc(Cn2c(N3CCNCC3)nc3c(-c4ccccc4Cl)cc(Cl)cc32)cc(C)c1F`, in series [1], the Kd was 120 nM. For the same compound, the concentration giving a half-maximal response (EC50) in series [3] came to 11000 nM; in series [4], 36800 nM. Moreover, the result in series [5], in series [6] and in series [7] was Active. Further, the outcome in series [8] was inactive.

With `Cc1cc(Cn2c(N3CCNCC3)nc3c(-c4cccnc4)cc(Cl)cc32)cc(C)c1F`, in series [1], the Kd stood at 330 nM.

Turning to `Cc1cc(Cn2c(N3CCNCC3)nc3c(-c4ccc(C(F)(F)F)cc4)cc(Cl)cc32)cc(C)c1F`, the dissociation constant (Kd) in series [1] stood at 1050 nM.

For the compound `Cc1nc(N)ncc1-c1cc(Cl)cc2c1nc(N1CC3(CNC3)C1)n2Cc1ccc(F)cc1`, the equilibrium dissociation constant (Kd) in [2] is 36 nM. The 50% effective concentration (EC50) is 14000 nM in series [3] and 27500 nM in series [4]. For the same compound, the result in series [5], in series [6] and in series [7] was Active. In addition, the outcome in series [8] was inactive.

Consider `Cc1cc(Cn2c(N3CCNCC3)nc3c(-c4cncnc4C)cc(Cl)cc32)cc(C)c1F`, for which, in series [13], the Kd is 110 nM. In addition, the figures for the EC50 in series [3] and in series [4] were 10200 nM and 14500 nM, respectively. The result in [5], in series [6], in series [7], in series [8] and in [12] was Active.
